Measured values taken from ChEMBL document CHEMBL3352314, “Synthesis and antiproliferative activity of 8-hydroxyquinoline derivatives containing a 1,2,3-triazole moiety” (Eur J Med Chem, 2014).
Values after ≈ are worked out from the molar mass of the structure shown.

How the values were obtained:
U-251 = assay: Antiproliferative activity against human U251 cells assessed as growth inhibition after 48 hrs by sulforhodamine B assay; assay type: functional; conditions: U-251, 48 h
Method in brief: (§1)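 Cells in RPMI with penicillin:streptomycin added, exposed 48 h at 37 °C, 5% CO2 to 0.25, 2.5, 25 and 250 µg/mL compound in DMSO/RPMI (0.1% v/v). Doxorubicin (0.025–25 µg/mL) served as positive control. Cells were then fixed with 50% TCA and stained with sulforhodamine B, with protein read at 540 nm. Growth = 100×(T−T0)/(C−T0), using T0 and 48 h readings. GI50 was obtained by non-linear regression. Done in triplicate.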

MCF7 = assay: Antiproliferative activity against human MCF7 cells assessed as growth inhibition after 48 hrs by sulforhodamine B assay; assay type: functional; conditions: MCF7, 48 h; method in brief: as §1
NCI/ADR-RES = assay: Antiproliferative activity against human NCI/ADR-RES cells assessed as growth inhibition after 48 hrs by sulforhodamine B assay; assay type: functional; method in brief: as §1
786-0 = assay: Antiproliferative activity against human 786-0 cells assessed as growth inhibition after 48 hrs by sulforhodamine B assay; assay type: functional; conditions: 786-0, 48 h; method in brief: as §1
NCI-H460 [1] = assay: Antiproliferative activity against human NCI-H460 cells assessed as growth inhibition after 48 hrs by sulforhodamine B assay; assay type: functional; conditions: NCI-H460, 48 h; method in brief: as §1
[2] = Antiproliferative activity against human PC3 cells assessed as growth inhibition after 48 hrs by sulforhodamine B assay; assay type: functional; conditions: PC-3, 48 h; method in brief: as §1
[3] = Antiproliferative activity against human OVCAR3 cells assessed as growth inhibition after 48 hrs by sulforhodamine B assay; assay type: functional; conditions: OVCAR-3, 48 h; method in brief: as §1
[4] = Antiproliferative activity against human HaCaT cells assessed as growth inhibition after 48 hrs by sulforhodamine B assay; assay type: cell-based; method in brief: as §1
HaCaT [5] = assay: Selectivity index, ratio of GI50 for human HaCaT cells to GI50 for human MCF7 cells; assay type: functional
HaCaT [6] = assay: Selectivity index, ratio of GI50 for human HaCaT cells to GI50 for human 786-0 cells; assay type: functional
NCI-H460 [7] = assay: Selectivity index, ratio of GI50 for human HaCaT cells to GI50 for human NCI-H460 cells; assay type: functional
HaCaT [8] = assay: Selectivity index, ratio of GI50 for human HaCaT cells to GI50 for human PC3 cells; assay type: functional
HaCaT [9] = assay: Selectivity index, ratio of GI50 for human HaCaT cells to GI50 for human OVCAR3 cells; assay type: functional
HaCaT [10] = assay: Selectivity index, ratio of GI50 for human HaCaT cells to GI50 for human U251 cells; assay type: functional
HaCaT [11] = assay: Selectivity index, ratio of GI50 for human HaCaT cells to GI50 for human NCI/ADR-RES cells; assay type: functional

SMILES | GI50 (U-251) [µg/mL] | GI50 (MCF7) [µg/mL] | GI50 (NCI/ADR-RES) [µg/mL] | GI50 (786-0) [µg/mL] | GI50 (NCI-H460 [1]) [µg/mL] | GI50 [2] [µg/mL] | GI50 [3] [µg/mL] | GI50 at 48 h [4] [µg/mL] | RatioGI50 (HaCaT [5]) | RatioGI50 (HaCaT [6]) | RatioGI50 (NCI-H460 [7]) | RatioGI50 (HaCaT [8]) | RatioGI50 (HaCaT [9]) | RatioGI50 (HaCaT [10]) | RatioGI50 (HaCaT [11])
Ic1ccc(Cn2cc(CCCOc3cccc4cccnc34)nn2)cc1 | > 250 | 25 (≈ 53.2 µM) | > 250 | 22.6 (≈ 48.1 µM) | 24.6 (≈ 52.3 µM) | 24.7 (≈ 52.5 µM) | 24.7 (≈ 52.5 µM) | > 250 | >10 | >11.1 | >10.2 | >10.1 | >10.1 | – | –
Fc1ccc(Cn2cc(CCCOc3cccc4cccnc34)nn2)cc1 | 20.7 (≈ 57.1 µM) | 11.7 (≈ 32.3 µM) | 49.4 (≈ 136 µM) | 195 (≈ 538 µM) | 34.4 (≈ 94.9 µM) | 20.1 (≈ 55.5 µM) | 23.1 (≈ 63.7 µM) | 115 (≈ 318 µM) | 9.8 | 0.6 | 3.3 | 5.7 | 5 | 5.6 | 2.3
Clc1ccc(Cn2cc(CCCOc3cccc4cccnc34)nn2)cc1 | 3.4 (≈ 8.97 µM) | 6.2 (≈ 16.4 µM) | 11.6 (≈ 30.6 µM) | 2.8 (≈ 7.39 µM) | 11.2 (≈ 29.6 µM) | 3.6 (≈ 9.5 µM) | 8.1 (≈ 21.4 µM) | 4.2 (≈ 11.1 µM) | 0.7 | 1.5 | 0.4 | 1.2 | 0.5 | 1.2 | 0.4
Brc1ccc(Cn2cc(CCCOc3cccc4cccnc34)nn2)cc1 | 8.4 (≈ 19.8 µM) | 28 (≈ 66.1 µM) | 25.8 (≈ 60.9 µM) | 25.9 (≈ 61.2 µM) | 11.7 (≈ 27.6 µM) | 8.4 (≈ 19.8 µM) | 27.2 (≈ 64.3 µM) | 29.2 (≈ 69 µM) | 1 | 1.1 | 2.5 | 3.5 | 1.1 | 3.5 | 1.1
FC(F)(F)Oc1ccc(Cn2cc(CCCOc3cccc4cccnc34)nn2)cc1 | 9.8 (≈ 22.9 µM) | 3.1 (≈ 7.24 µM) | 5.5 (≈ 12.8 µM) | 7.9 (≈ 18.4 µM) | 10.4 (≈ 24.3 µM) | 5 (≈ 11.7 µM) | 24.5 (≈ 57.2 µM) | 4 (≈ 9.34 µM) | 1.3 | 0.5 | 0.4 | 0.8 | 0.2 | 0.4 | 0.7
Fc1ccc(Cn2cc(CCCOc3cccc4cccnc34)nn2)cc1F | 18.2 (≈ 47.8 µM) | 21.3 (≈ 56 µM) | 42.1 (≈ 111 µM) | 8.5 (≈ 22.3 µM) | 23.7 (≈ 62.3 µM) | 6.6 (≈ 17.4 µM) | 63.5 (≈ 167 µM) | 41.7 (≈ 110 µM) | 1.9 | 4.9 | 1.8 | 6.3 | 0.7 | 2.3 | 1
Clc1cc(Cl)c(Cn2cc(CCCOc3cccc4cccnc34)nn2)c(Cl)c1 | 3.1 (≈ 6.92 µM) | 2.9 (≈ 6.48 µM) | 2.8 (≈ 6.25 µM) | 5.6 (≈ 12.5 µM) | 7.4 (≈ 16.5 µM) | 2.8 (≈ 6.25 µM) | 11.4 (≈ 25.5 µM) | 5.3 (≈ 11.8 µM) | 1.8 | 0.9 | 0.7 | 1.9 | 0.5 | 1.7 | 1.9
Clc1ccc(Br)cc1Cn1cc(CCCOc2cccc3cccnc23)nn1 | 8.7 (≈ 19 µM) | 9.6 (≈ 21 µM) | 2.5 (≈ 5.46 µM) | > 250 | 7.9 (≈ 17.3 µM) | 8.2 (≈ 17.9 µM) | 8 (≈ 17.5 µM) | 4.9 (≈ 10.7 µM) | 0.5 | – | 0.6 | 0.6 | 0.6 | 0.6 | 2
c1ccc(Cn2cc(CCCOc3cccc4cccnc34)nn2)cc1 | 25.2 (≈ 73.2 µM) | 12.7 (≈ 36.9 µM) | 10.4 (≈ 30.2 µM) | 25 (≈ 72.6 µM) | 28.6 (≈ 83 µM) | 16.8 (≈ 48.8 µM) | 24.3 (≈ 70.6 µM) | 12.7 (≈ 36.9 µM) | 1 | 0.5 | 0.4 | 0.8 | 0.5 | 0.5 | 1.2
c1cncc(CCCn2cc(CCCOc3cccc4cccnc34)nn2)c1 | 25.1 (≈ 67.2 µM) | 27.8 (≈ 74.4 µM) | 12.5 (≈ 33.5 µM) | 69.4 (≈ 186 µM) | 44.3 (≈ 119 µM) | 26.7 (≈ 71.5 µM) | 39.1 (≈ 105 µM) | 25 (≈ 66.9 µM) | 0.9 | 0.4 | 0.6 | 0.9 | 0.6 | 1 | 2
CC1(C)O[C@H]2[C@@H](O1)[C@@H](Cn1cc(CCCOc3cccc4cccnc34)nn1)O[C@@H]1OC(C)(C)O[C@@H]12 | 24.3 (≈ 48.9 µM) | 2.6 (≈ 5.24 µM) | 28.6 (≈ 57.6 µM) | 30.8 (≈ 62 µM) | 30.1 (≈ 60.6 µM) | 16.2 (≈ 32.6 µM) | < 0.25 | 29.4 (≈ 59.2 µM) | 11.3 | 0.9 | 1 | 1.8 | >117.6 | 1.2 | 1
O=C(Cn1cc(CCCOc2cccc3cccnc23)nn1)OCc1ccc(F)c(F)c1 | 26.5 (≈ 60.4 µM) | 27.2 (≈ 62 µM) | 4.9 (≈ 11.2 µM) | 26.1 (≈ 59.5 µM) | 29.2 (≈ 66.6 µM) | 2.9 (≈ 6.61 µM) | 15.1 (≈ 34.4 µM) | 21.4 (≈ 48.8 µM) | 0.8 | 0.8 | 0.7 | 7.4 | 1.4 | 0.8 | 4.4
COc1cccc2c1C(=O)c1c(O)c3c(c(O)c1C2=O)C[C@@](O)(C(=O)CO)C[C@@H]3O[C@H]1C[C@H](N)[C@H](O)[C@H](C)O1 [DOXORUBICIN] | 0.039 (≈ 0.0718 µM) | 0.038 (≈ 0.0699 µM) | 0.54 (≈ 0.994 µM) | 0.15 (≈ 0.276 µM) | < 0.025 | 3.8 (≈ 6.99 µM) | 0.43 (≈ 0.791 µM) | 0.11 (≈ 0.202 µM) | – | – | – | – | – | – | –
